Reference: ChEMBL document CHEMBL2375255, “New quinazoline derivatives for telomeric G-quadruplex DNA: effects of an added phenyl group on quadruplex binding ability” (Eur J Med Chem, 2013)
Active and inactive are the calls of the source. The rule behind the calls is not given here.

Columns and labels:
Homo sapiens [1] = species on record: Homo sapiens; assay: Binding affinity to human telomeric G-quadruplex 5'-d(GGG[TTAGGG]3)-3' DNA assessed as change in melting temperature at 25 uM measured at 265 nM wavelength by circular dichroism spectroscopic analysis
Outline: (§1)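 HTG21 in 10 mM Tris-HCl, pH 7.4, 60 mM KCl. CD melting profiles were read at 265 nm and at 290 nm, and ΔTm was determined from them.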

Homo sapiens [2] = species on record: Homo sapiens; assay: Binding affinity to human telomeric G-quadruplex 5'-d(GGG[TTAGGG]3)-3' DNA assessed as induction of conformation conversion from antiparallel to parallel type at 25 uM after 5 mins by circular dichroism spectroscopic analysis
Homo sapiens [3] = species on record: Homo sapiens; assay: Binding affinity to human telomeric G-quadruplex 5'-d(GGG[TTAGGG]3)-3' DNA assessed as change in melting temperature at 25 uM measured at 290 nM wavelength by circular dichroism spectroscopic analysis; outline: as §1
[4] = Binding affinity to human biotinylated telomeric G-quadruplex 5'-d(GGG[TTAGGG]3)-3' DNA by surface plasmon resonance analysis
Outline: (§2)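 SPR with a Neutravidin-coated sensor chip. Biotinylated duplex DNA and biotinylated HTG21 were folded in running buffer (50 mM Tris-HCl, 100 mM KCl, pH 7.4, 0.005% Tween20) and immobilized. A range of ligand concentrations was injected simultaneously over G-quadruplex, duplex and blank reference channels. Binding plots from sensorgrams gave equilibrium constants (KD).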

[5] = Binding affinity to biotinylated duplex DNA (unknown origin) by surface plasmon resonance analysis; outline: as §2
[6] = Binding affinity to biotinylated duplex DNA (unknown origin) up to by surface plasmon resonance analysis; outline: as §2
[7] = biological target: Telomerase reverse transcriptase (Homo sapiens, UniProt O14746); assay: Inhibition of telomerase in human HL60 cell extract by TRAP-LIG assay; design: species or system HL-60
Telomerase reverse transcriptase, sequence (O14746 whole entry): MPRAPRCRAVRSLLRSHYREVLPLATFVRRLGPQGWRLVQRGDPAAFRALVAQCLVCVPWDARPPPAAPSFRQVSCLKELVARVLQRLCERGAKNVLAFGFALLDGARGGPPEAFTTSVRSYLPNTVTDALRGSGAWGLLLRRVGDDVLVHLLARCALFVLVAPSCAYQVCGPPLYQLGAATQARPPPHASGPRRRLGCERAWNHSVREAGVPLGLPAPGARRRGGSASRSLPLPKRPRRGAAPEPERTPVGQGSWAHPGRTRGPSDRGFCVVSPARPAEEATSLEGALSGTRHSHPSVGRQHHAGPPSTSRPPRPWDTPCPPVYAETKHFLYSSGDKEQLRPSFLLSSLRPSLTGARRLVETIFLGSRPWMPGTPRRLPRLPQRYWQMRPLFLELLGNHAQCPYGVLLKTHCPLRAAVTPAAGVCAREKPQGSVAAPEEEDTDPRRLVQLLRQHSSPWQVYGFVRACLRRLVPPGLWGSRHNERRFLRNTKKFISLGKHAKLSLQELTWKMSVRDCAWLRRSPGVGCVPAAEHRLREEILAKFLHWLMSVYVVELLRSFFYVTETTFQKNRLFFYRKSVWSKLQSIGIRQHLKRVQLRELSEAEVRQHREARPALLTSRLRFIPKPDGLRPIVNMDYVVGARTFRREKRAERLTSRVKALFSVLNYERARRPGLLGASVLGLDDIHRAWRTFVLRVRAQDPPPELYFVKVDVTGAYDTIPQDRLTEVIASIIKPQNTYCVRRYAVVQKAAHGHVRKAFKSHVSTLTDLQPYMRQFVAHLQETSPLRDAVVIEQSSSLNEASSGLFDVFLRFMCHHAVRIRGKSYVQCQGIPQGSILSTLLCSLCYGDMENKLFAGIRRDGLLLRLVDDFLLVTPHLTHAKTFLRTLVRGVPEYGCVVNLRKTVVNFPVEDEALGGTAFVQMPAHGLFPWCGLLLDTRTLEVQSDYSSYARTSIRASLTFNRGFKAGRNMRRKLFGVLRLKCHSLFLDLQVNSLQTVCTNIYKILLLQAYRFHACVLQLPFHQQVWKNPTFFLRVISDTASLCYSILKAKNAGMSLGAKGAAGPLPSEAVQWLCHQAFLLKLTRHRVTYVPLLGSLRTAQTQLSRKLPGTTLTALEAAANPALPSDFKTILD
Outline: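 TRAP-LIG: compounds added to telomerase reaction mix containing HL60 cell extract. Ligand removed after enzyme incubation, before amplification. Purified extended products PCR-amplified for 35 cycles (94 °C 30 s, 61 °C 1 min, 72 °C 1 min). IC50 determined.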

Homo sapiens [8] = species on record: Homo sapiens; assay: Binding affinity to human biotinylated telomeric G-quadruplex 5'-d(GGG[TTAGGG]3)-3' DNA up to 20 uM by surface plasmon resonance analysis; outline: as §2
HL-60 [9] = assay: Binding affinity to G-quadruplex DNA in human HL60 cells assessed as telomere shortening at 1 uM after 12 days by restriction fragment length assay; assay type: cell-based
Outline: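 HL60 cells exposed to ligand for 12 days. Genomic DNA digested with Hinf1/Rsa1, run on 0.8% agarose gel and transferred to nylon membrane. DNA fixed by baking at 120 °C for 20 min. Membrane hybridized with DIG-labelled telomeric-repeat probe, then detected with anti-DIG-alkaline phosphatase.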

HL-60 [10] = assay: Induction of senescence in human HL60 cells assessed as increase in proportion of enlarged and flattened cells at 1 uM after 12 days by senescence-associated beta-galactosidase activity based optical microscopic analysis; assay type: functional, cell-based
Outline: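 HL60 cells treated continuously for 12 days; 0.1% DMSO as control. Cells fixed 15 min at room temperature in 2% formaldehyde/0.2% glutaraldehyde, then washed with PBS. Stained overnight at 37 °C with 1 mg/mL X-gal solution. Enlarged, flattened, stained cells viewed by optical microscopy.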

HL-60 [11] = assay: Cytotoxicity against human HL60 cells treated every 3 days up to 12 days; assay type: functional, cell-based
HL-60 [12] = assay: Cytotoxicity against human HL60 cells at 0.5 to 1 uM treated every 3 days up to 12 days relative to control; assay type: functional, cell-based
HL-60 [13] = assay: Cytotoxicity against human HL60 cells after 48 hrs by MTT assay; assay type: functional, cell-based; details: HL-60, 48 h
Outline: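 HL60 cells seeded at 1.0 × 10³ per well and exposed to a range of concentrations for 48 h at 37 °C, 5% CO₂. MTT (5 mg/mL) added for 4 h. Formazan dissolved in DMSO and OD read at 570 nm. Each dose tested in triplicate; IC50 derived from mean OD versus concentration curves.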

HL-60 [14] = assay: Binding affinity to G-quadruplex DNA in human HL60 cells assessed as telomere shortening at 0.01 to 1 uM after 12 days by restriction fragment length assay

Row | SMILES | ΔTm (Homo sapiens [1]) [°C] | Activity (Homo sapiens [2]) | ΔTm (Homo sapiens [3]) [°C] | Kd [4] [µM] | also measured
1 | CCN(CC)CCC(=O)Nc1ccc(C(=O)Nc2cc(Cl)ccc2-c2nc(NCCCN(C)C)c3ccccc3n2)cc1 | 21.9 | Active | 2.8 | 0.302 | Activity [6]: inactive
2 | CN(C)CCCNc1c2ccccc2nc2c1[nH]c1ccccc12 | 11.2 | inactive | 8 | 28 | Kd [5]: 5.02 µM
3 | CN(C)CCCNc1nc(-c2ccc(Cl)cc2NC(=O)c2ccc(NC(=O)CCN3CCOCC3)cc2)nc2ccccc12 | 21.6 | Active | 4.7 | 3.06 | Activity [6]: inactive
4 | CN(C)CCCNc1nc(-c2ccccc2NC(=O)CN2CCOCC2)nc2ccccc12 | 0.5 | inactive | 0 |  | 
5 | CN(C)CCCNCCC(=O)Nc1ccccc1-c1nc(NCCCN(C)C)c2ccccc2n1 | 12.4 | Active | 6.2 | 3.36 | IC50 [7]: > 50 µM; Kd [5]: 7.9 µM
6 | CN(C)CCCNCCC(=O)Nc1ccc(C(=O)Nc2ccccc2-c2nc(NCCCN(C)C)c3ccccc3n2)cc1 | > 28 | Active |  | 1.11 | IC50 [7]: 30.9 µM; Activity [6]: inactive
7 | CN(C)CCCNc1nc(-c2ccc(Cl)cc2NC(=O)c2ccc(NC(=O)CCN3CCCC3)cc2)nc2ccccc12 | > 28 | Active | 5.7 | 0.227 | Activity [6]: inactive
8 | CN(C)CCCNc1nc(-c2ccccc2NC(=O)CCN2CCN(C)CC2)nc2ccccc12 | 8 | Active | 2.1 |  | Activity (Homo sapiens [8]): inactive
9 | CN(C)CCCNCCC(=O)Nc1ccc(C(=O)Nc2cc(Cl)ccc2-c2nc(NCCCN(C)C)c3ccccc3n2)cc1 | > 28 | Active | 14.8 | 0.379 | Activity (HL-60 [9]): Active; Activity (HL-60 [10]): Active; Activity (HL-60 [11]): Dose-dependent effect; Activity (HL-60 [12]): Active; IC50 (HL-60 [13]): 1.7 µM; IC50 [7]: 2.3 µM; Activity [6]: inactive; Activity (HL-60 [14]): Active
10 | CN(C)CCCNc1nc(-c2ccccc2NC(=O)CN2CCCC2)nc2ccccc12 | 7.3 | Active | 2.6 |  | 
11 | CCN(CC)CC(=O)Nc1ccccc1-c1nc(NCCCN(C)C)c2ccccc2n1 | 2.1 | Active | 0.7 |  | 
12 | CCN(CC)CCC(=O)Nc1ccccc1-c1nc(NCCCN(C)C)c2ccccc2n1 | 8.2 | Active | 2.5 |  | 
13 | CN(C)CCCNc1nc(-c2ccc(Cl)cc2NC(=O)CCN2CCN(C)CC2)nc2ccccc12 | 14.4 | Active | 4.4 |  | 
14 | CN(C)CCCNc1nc(-c2ccccc2NC(=O)CCN2CCCC2)nc2ccccc12 | 8.7 | Active | 3.6 |  | 
15 | CN(C)CCCNc1nc(-c2ccccc2NC(=O)CCN2CCOCC2)nc2ccccc12 | 4.3 | inactive | 0.9 |  | 

Now from value to compound, other results behind:

Row | ΔTm (Homo sapiens [1]) [°C] | Activity (Homo sapiens [2]) | ΔTm (Homo sapiens [3]) [°C] | Kd [4] [µM] | SMILES | also measured
16 | 15.3 | Active | 8.2 |  | CN(C)CCCNc1nc(-c2ccccc2NC(=O)c2ccc(NC(=O)CCN3CCOCC3)cc2)nc2ccccc12 | 
17 | 21.6 | Active | 11.6 | 8.34 | CCN(CC)CC(=O)Nc1ccc(C(=O)Nc2ccccc2-c2nc(NCCCN(C)C)c3ccccc3n2)cc1 | Kd [5]: 11.9 µM
18 | > 28 | Active | 3.4 | 0.276 | CN(C)CCCNc1nc(-c2ccc(Cl)cc2NC(=O)c2ccc(NC(=O)CCN3CCN(C)CC3)cc2)nc2ccccc12 | Activity [6]: inactive
19 | 21.4 | Active | 11.7 |  | CN(C)CCCNc1nc(-c2ccccc2NC(=O)c2ccc(NC(=O)CN3CCCC3)cc2)nc2ccccc12 | 
20 | 18.7 | Active | 4.6 |  | CN(C)CCCNc1nc(-c2ccccc2NC(=O)c2ccc(NC(=O)CCN3CCCC3)cc2)nc2ccccc12 | 
21 | 21.8 | Active | 7.4 | 2.75 | CN(C)CCCNc1nc(-c2ccccc2NC(=O)c2ccc(NC(=O)CN3CCN(C)CC3)cc2)nc2ccccc12 | Kd [5]: 39.7 µM
22 | 21.7 | Active | 8.2 | 1.48 | CN(C)CCCNc1nc(-c2ccccc2NC(=O)c2ccc(NC(=O)CCN3CCN(C)CC3)cc2)nc2ccccc12 | Kd [5]: 13.2 µM
23 | 11.9 | Active | 4.7 |  | CN(C)CCCNc1nc(-c2ccccc2NC(=O)c2ccc(NC(=O)CN3CCOCC3)cc2)nc2ccccc12 | 
24 | 19.6 | Active | 5.4 | 1.61 | CCN(CC)CCC(=O)Nc1ccc(C(=O)Nc2ccccc2-c2nc(NCCCN(C)C)c3ccccc3n2)cc1 | Kd [5]: 22 µM
25 | 3.1 | inactive | 0.6 |  | CN(C)CCCNc1nc(-c2ccccc2NC(=O)CN2CCN(C)CC2)nc2ccccc12 | Activity (Homo sapiens [8]): inactive
